Results collected from several papers.
Compare with care: the assays were run in different laboratories.
Organism: Enterococcus faecium

Structure (SMILES)	test	system	setting	quantity	value
CC1CCN(CCCN2/C(=C/c3cc[n+](C)c4ccccc34)Sc3ccccc32)CC1.[I-]	microbial killing	ATCC700221		MBC	128 mg/L
O=C(Nc1ccc2c(c1)OC(F)(F)O2)Nc1ccc(Cl)c(C(F)(F)F)c1	microbial growth			MIC	1 µM
Cc1cc(/C=C2\Sc3ccccc3N2CCCN2CCC(C)CC2)c2ccccc2[n+]1C.[I-]	microbial killing	ATCC700221		MBC	> 64 mg/L
CNC(=O)c1cc(Oc2ccc(NC(=O)Nc3ccc(Cl)c(C(F)(F)F)c3)cc2)ccn1	microbial growth			MIC	> 100 µM
O=C(O)COc1ccc(Oc2ccc(-c3noc(-c4ccc(O)cc4)n3)cc2)cc1	microbial growth, broth dilution		24 h	MIC	> 32 mg/L
O=C(O)c1cccc(-n2c(/C=C/c3ccc(F)c(Cl)c3)nc3ccccc3c2=O)c1	microbial growth, broth dilution	NCTC7171		MIC	> 128 mg/L
O=C(N[C@H](CO)[C@H](O)c1ccc([N+](=O)[O-])cc1)C(Cl)Cl	microbial growth, broth dilution	VRE		MIC	3.9 mg/L
O=c1c2cnccc2nc(/C=C/c2ccc(Cl)cc2)n1-c1cccc(O)c1	microbial growth, broth dilution	NCTC7171		MIC	> 128 mg/L
CN(C)CCc1ccc(Oc2ccc(-c3noc(-c4ccc(O)cc4)n3)cc2)cc1	microbial growth, broth dilution		24 h	MIC	4 mg/L
CC(=O)OCc1cccc(-n2c(/C=C/c3ccc(C#N)cc3)nc3ccccc3c2=O)c1	microbial growth, broth dilution	NCTC7171		MIC	> 128 mg/L
O=C(O)CCc1ccc(Oc2ccc(-c3noc(-c4ccc(O)cc4)n3)cc2)cc1	microbial growth, broth dilution		24 h	MIC	> 32 mg/L
